Results: ChEMBL document CHEMBL1131449, “4-(trans-4-Methylcyclohexyl)-4-oxobutyric acid (JTT-608). A new class of antidiabetic agent” (1998)
Active and inactive are the calls of the source. The calls are words filed in the database; no cut-off is given here.

Experiments:
Rattus norvegicus [1] = assay: Percent decrease of hyperglycemia at 30 min after glucose loading(1 g/kg ip) relative to vehicle control in rats at dose 100 mg/kg po; format: functional, organism-based; parameters: dose 100 mg/kg
Outline: (§1)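 Normal rats, groups of four to six, fasted 16 h. Glucose given 1 g/kg ip, with oral vehicle or compound. Tail-vein blood glucose measured by the hexokinase method. Value is % reduction of hyperglycemia 30 min after the glucose load versus vehicle control. Dunnett's two-tailed test used.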

Rattus norvegicus [2] = assay: Percent decrease of hyperglycemia at 30 min after glucose loading(1 g/kg ip) relative to vehicle control in rats at dose 30 mg/kg po; format: functional, organism-based; parameters: dose 30 mg/kg; outline: as §1
Rattus norvegicus [3] = assay: Percent decrease of hyperglycemia at 30 min after glucose loading(1 g/kg ip) relative to vehicle control in rats at dose 100 mg/kg po.; format: functional; parameters: scale not given: the % may be the effect or the level left; outline: as §1
Rattus norvegicus [4] = assay: Hypoglycemic activity in fasting rats at a dose of 30 mg/kg po; format: functional, organism-based; parameters: dose 30 mg/kg
Outline: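 Normal rats, groups of four or five, fasted 16 h, then given vehicle or compound by mouth. Tail-vein blood sampled over 4 h for glucose (hexokinase method) and insulin (two-antibody radioimmunoassay). Comparison to vehicle control by Dunnett's two-tailed test.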

Rattus norvegicus [5] = assay: Percent decrease of hyperglycemia at 30 min after glucose loading(1 g/kg ip) relative to vehicle control in rats at dose 1 mg/kg po; format: functional, organism-based; parameters: dose 1 mg/kg; outline: as §1
Rattus norvegicus [6] = assay: Percent decrease of hyperglycemia at 30 min after glucose loading(1 g/kg ip) relative to vehicle control in rats at dose 3 mg/kg po.; format: functional; parameters: scale not given: the % may be the effect or the level left; outline: as §1
Rattus norvegicus [7] = assay: Percent decrease of hyperglycemia at 30 min after glucose loading(1 g/kg ip) relative to vehicle control in rats at dose 10 mg/kg po.; format: functional; parameters: scale not given: the % may be the effect or the level left; outline: as §1
Rattus norvegicus [8] = assay: Percent decrease of hyperglycemia at 30 min after glucose loading(1 g/kg ip) relative to vehicle control in rats at dose 30 mg/kg po.; format: functional; parameters: scale not given: the % may be the effect or the level left; outline: as §1
Rattus norvegicus [9] = assay: Percent decrease of hyperglycemia at 30 min after glucose loading(1 g/kg ip) relative to vehicle control in rats at dose 10 mg/kg po; format: functional, organism-based; parameters: dose 10 mg/kg; outline: as §1

O=C(O)CCC(=O)C1CCCC1
Effect (Rattus norvegicus [1]): inactive

O=C(O)CCC(=O)C1CCCCCC1
Effect (Rattus norvegicus [1]): inactive

CC1CCCC(C(=O)CCC(=O)O)C1 (centres undefined)
Effect (Rattus norvegicus [2]): inactive | Effect (Rattus norvegicus [3]): 37%

C[C@H]1CC[C@H](CCCC(=O)O)CC1
Effect (Rattus norvegicus [1]): inactive

CC1CCCCC1C(=O)CCC(=O)O (centres undefined)
Effect (Rattus norvegicus [1]): inactive

C[C@H]1CC[C@H](C(=O)NCC(=O)O)CC1
Effect (Rattus norvegicus [1]): inactive

C[C@H]1CC[C@H](C(=O)CCC(=O)O)CC1
Effect (Rattus norvegicus [4]): inactive | Effect (Rattus norvegicus [5]): inactive | Effect (Rattus norvegicus [3]): 65% | Effect (Rattus norvegicus [6]): 24% | Effect (Rattus norvegicus [7]): 32% | Effect (Rattus norvegicus [8]): 41%

C[C@H]1CC[C@@H](C(=O)CCC(=O)O)CC1
Effect (Rattus norvegicus [4]): inactive | Effect (Rattus norvegicus [9]): inactive | Effect (Rattus norvegicus [3]): 44% | Effect (Rattus norvegicus [8]): 32%

CC1(C(=O)CCC(=O)O)CCCCC1
Effect (Rattus norvegicus [2]): inactive | Effect (Rattus norvegicus [3]): 28%

C[C@H]1CC[C@H](S(=O)(=O)CCC(=O)O)CC1
Effect (Rattus norvegicus [1]): inactive

C[C@H]1CC[C@H](C(=O)CCC(N)=O)CC1
Effect (Rattus norvegicus [4]): inactive | Effect (Rattus norvegicus [9]): inactive | Effect (Rattus norvegicus [3]): 47% | Effect (Rattus norvegicus [8]): 27%

O=C(O)CCC(=O)C1CCCCC1
Effect (Rattus norvegicus [4]): inactive | Effect (Rattus norvegicus [9]): inactive | Effect (Rattus norvegicus [3]): 26% | Effect (Rattus norvegicus [8]): 27%

C[C@H]1CC[C@H](C(=O)OCC(=O)O)CC1
Effect (Rattus norvegicus [1]): inactive

C[C@H]1CC[C@H]([S+]([O-])CCC(=O)O)CC1 (some centres undefined)
Effect (Rattus norvegicus [1]): inactive

CC[C@H]1CC[C@H](C(=O)CCC(=O)O)CC1
Effect (Rattus norvegicus [1]): inactive

CC1(C)CCC(C(=O)CCC(=O)O)CC1
Effect (Rattus norvegicus [2]): inactive | Effect (Rattus norvegicus [3]): 34%

C[C@H]1CC[C@H](C(=O)CCCC(=O)O)CC1
Effect (Rattus norvegicus [1]): inactive

CCC[C@H]1CC[C@H](C(=O)CCC(=O)O)CC1
Effect (Rattus norvegicus [1]): inactive

CC(=O)CCC(=O)[C@H]1CC[C@H](C)CC1
Effect (Rattus norvegicus [4]): inactive | Effect (Rattus norvegicus [9]): inactive | Effect (Rattus norvegicus [3]): 31% | Effect (Rattus norvegicus [8]): 30%
